From ChEMBL document CHEMBL4265907, “Design, synthesis and pharmacological evaluation of N4,N6-disubstituted pyrimidine-4,6-diamine derivatives as potent EGFR inhibitors in non-small cell lung cancer” (Eur J Med Chem, 2018)
Values belong to the compound of their own block, whether it stands above or below them.

Legend:
[1] = target: Hepatocyte growth factor receptor (Homo sapiens) (UniProt P08581); assay: Inhibition of N-terminal GST-tagged human MET cytoplasmic domain (956 to 1390 residues) expressed in baculovirus expression system at 1 uM using FAM-labeled peptide as substrate after 10 mins by mobility shift assay relative to control
Sequence of Hepatocyte growth factor receptor (Homo sapiens) (P08581 whole entry, the tested form may be a part): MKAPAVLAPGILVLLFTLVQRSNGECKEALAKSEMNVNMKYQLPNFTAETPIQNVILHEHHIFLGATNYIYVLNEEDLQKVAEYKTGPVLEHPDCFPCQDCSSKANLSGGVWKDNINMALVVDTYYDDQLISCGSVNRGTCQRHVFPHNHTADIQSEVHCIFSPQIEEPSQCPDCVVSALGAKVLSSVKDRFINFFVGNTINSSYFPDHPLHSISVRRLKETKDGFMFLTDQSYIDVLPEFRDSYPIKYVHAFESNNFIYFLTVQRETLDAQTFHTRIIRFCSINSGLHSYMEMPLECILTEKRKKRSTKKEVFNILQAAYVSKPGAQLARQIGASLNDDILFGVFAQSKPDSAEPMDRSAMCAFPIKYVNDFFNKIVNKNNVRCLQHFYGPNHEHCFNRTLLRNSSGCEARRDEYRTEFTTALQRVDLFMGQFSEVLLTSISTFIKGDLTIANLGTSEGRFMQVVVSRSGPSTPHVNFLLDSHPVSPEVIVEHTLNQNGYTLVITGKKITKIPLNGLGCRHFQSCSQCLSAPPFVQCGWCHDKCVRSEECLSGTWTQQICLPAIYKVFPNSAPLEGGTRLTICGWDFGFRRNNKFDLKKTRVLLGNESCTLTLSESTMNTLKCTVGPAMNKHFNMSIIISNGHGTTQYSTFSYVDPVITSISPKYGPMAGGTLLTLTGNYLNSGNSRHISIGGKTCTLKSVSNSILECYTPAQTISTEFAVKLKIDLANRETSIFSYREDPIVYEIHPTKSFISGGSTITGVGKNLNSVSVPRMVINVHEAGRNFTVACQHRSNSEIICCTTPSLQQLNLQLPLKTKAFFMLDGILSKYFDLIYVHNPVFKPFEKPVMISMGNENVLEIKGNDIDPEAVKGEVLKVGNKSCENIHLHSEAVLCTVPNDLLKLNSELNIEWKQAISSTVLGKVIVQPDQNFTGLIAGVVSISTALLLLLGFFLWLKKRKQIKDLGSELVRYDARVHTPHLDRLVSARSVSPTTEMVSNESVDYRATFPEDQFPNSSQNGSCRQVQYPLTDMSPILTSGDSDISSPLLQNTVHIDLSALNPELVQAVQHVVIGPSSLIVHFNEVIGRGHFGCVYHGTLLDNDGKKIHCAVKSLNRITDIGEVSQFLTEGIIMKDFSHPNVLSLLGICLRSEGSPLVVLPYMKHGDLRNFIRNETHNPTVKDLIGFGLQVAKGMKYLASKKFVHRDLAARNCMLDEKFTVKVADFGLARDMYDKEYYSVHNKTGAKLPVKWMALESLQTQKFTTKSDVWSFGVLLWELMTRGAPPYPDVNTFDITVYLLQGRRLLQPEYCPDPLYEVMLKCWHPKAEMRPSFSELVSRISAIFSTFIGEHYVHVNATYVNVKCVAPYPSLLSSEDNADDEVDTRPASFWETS
Method in brief: (§1)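 Caliper mobility-shift kinase assay. Kinase in kinase base buffer was preincubated with compound for 10 min at room temperature. FAM-labelled peptide and ATP at Km were then added, and the reaction ran at 28 °C until quenched with buffer. Screening concentration was 1 µM. Percent inhibition = (max − conversion)/(max − min) × 100, with DMSO as max and a low control as min.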

[2] = target: High affinity nerve growth factor receptor (Homo sapiens) (UniProt P04629); assay: Inhibition of N-terminal GST-tagged human TRKA cytoplasmic domain (436 to 790 residues) expressed in baculovirus expression system at 1 uM using FAM-labeled peptide as substrate after 10 mins by mobility shift assay relative to control; method in brief: as §1
Sequence of High affinity nerve growth factor receptor (Homo sapiens) (P04629 33-796 limits assumed): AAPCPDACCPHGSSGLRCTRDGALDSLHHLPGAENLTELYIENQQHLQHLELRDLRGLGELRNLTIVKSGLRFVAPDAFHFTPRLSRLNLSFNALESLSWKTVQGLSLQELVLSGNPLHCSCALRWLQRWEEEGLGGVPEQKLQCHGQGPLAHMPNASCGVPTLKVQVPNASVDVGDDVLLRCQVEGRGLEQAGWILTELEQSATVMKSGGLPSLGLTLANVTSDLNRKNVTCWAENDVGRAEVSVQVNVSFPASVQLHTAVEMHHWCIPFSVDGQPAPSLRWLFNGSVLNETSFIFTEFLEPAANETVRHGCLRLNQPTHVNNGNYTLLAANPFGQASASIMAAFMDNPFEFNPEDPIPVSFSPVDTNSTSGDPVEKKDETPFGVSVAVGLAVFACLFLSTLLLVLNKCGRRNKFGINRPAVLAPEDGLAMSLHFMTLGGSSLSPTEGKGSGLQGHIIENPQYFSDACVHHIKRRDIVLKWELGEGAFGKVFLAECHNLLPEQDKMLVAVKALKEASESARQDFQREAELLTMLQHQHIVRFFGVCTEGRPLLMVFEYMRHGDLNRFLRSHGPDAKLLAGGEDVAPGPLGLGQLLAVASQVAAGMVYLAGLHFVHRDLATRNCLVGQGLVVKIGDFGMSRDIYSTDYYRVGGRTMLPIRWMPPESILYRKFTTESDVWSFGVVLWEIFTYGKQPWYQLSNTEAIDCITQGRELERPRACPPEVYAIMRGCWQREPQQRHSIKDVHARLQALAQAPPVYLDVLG

[3] = target: Vascular endothelial growth factor receptor 3 (Homo sapiens) (UniProt P35916); assay: Inhibition of recombinant human GST-tagged FLT4 cytoplasmic domain (800 to 1297 residues) expressed in baculovirus expression system at 1 uM using FAM-labeled peptide as substrate after 10 mins by mobility shift assay relative to control; method in brief: as §1
Sequence of Vascular endothelial growth factor receptor 3 (Homo sapiens) (P35916 whole entry, the tested form may be a part): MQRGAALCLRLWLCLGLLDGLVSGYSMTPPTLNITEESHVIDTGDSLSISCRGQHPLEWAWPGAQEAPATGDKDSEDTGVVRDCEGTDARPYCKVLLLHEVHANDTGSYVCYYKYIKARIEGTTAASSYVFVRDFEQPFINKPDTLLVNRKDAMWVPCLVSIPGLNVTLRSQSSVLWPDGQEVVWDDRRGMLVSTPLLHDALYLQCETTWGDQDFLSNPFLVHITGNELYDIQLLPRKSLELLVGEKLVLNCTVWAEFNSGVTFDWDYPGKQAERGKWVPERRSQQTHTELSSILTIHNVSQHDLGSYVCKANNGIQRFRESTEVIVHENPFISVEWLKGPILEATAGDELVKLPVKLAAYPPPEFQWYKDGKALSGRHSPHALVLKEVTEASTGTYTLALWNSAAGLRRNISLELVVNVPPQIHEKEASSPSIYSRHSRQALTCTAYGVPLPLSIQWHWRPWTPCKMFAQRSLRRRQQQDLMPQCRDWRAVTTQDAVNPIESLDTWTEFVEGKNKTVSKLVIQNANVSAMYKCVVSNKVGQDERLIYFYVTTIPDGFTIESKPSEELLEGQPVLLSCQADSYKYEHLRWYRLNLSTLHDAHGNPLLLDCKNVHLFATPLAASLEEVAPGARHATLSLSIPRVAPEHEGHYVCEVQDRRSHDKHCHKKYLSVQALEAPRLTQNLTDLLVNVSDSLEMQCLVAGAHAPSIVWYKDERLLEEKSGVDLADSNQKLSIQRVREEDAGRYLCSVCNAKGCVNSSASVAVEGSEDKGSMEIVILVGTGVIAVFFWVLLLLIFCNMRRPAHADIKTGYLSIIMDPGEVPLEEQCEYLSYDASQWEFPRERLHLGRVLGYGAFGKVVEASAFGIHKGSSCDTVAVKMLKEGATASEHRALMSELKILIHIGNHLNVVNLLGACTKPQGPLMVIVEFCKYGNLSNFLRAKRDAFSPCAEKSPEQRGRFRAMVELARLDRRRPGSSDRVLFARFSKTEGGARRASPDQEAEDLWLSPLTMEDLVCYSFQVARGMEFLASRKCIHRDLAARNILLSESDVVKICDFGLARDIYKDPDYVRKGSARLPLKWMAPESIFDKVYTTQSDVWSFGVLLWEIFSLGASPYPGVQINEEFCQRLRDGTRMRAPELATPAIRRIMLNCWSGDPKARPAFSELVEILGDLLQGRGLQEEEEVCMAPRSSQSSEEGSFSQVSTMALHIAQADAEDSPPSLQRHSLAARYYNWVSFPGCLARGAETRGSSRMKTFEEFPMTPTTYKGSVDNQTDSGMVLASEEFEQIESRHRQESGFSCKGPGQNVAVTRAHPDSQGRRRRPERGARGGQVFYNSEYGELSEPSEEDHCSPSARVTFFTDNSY

NCI-H3255 [4] = assay: Antiproliferative activity against human H3255 cells after 72 hrs by MTT assay; format: functional, cell-based; conditions: NCI-H3255, 72 h
Method in brief: (§2)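 Cells seeded at 3000/well in growth medium with 10% FBS and left overnight. Treated in triplicate for 72 h at nine concentrations (0.458 to 30,000 nM), with DMSO-only controls. MTT (5 mg/mL) added for the last 4 h, formazan dissolved in DMSO, absorbance read at 490 nm. IC50 from non-linear sigmoidal dose-response fit.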

A-431 [5] = assay: Antiproliferative activity against human A431 cells after 72 hrs by MTT assay; format: functional, cell-based; conditions: A-431, 72 h; method in brief: as §2
HCC827 [6] = assay: Antiproliferative activity against human HCC827 cells after 72 hrs by MTT assay; format: functional, cell-based; conditions: HCC827, 72 h; method in brief: as §2
NCI-H1975 [7] = assay: Antiproliferative activity against human NCI-H1975 cells after 72 hrs by MTT assay; format: functional, cell-based; conditions: NCI-H1975, 72 h; method in brief: as §2
PC-9 = assay: Antiproliferative activity against human PC9 cells after 72 hrs by MTT assay; format: functional, cell-based; conditions: PC-9, 72 h; method in brief: as §2
BEAS-2B = assay: Cytotoxicity against human BEAS2B cells after 72 hrs by MTT assay; format: cell-based; method in brief: as §2
[8] = target: T1, Epidermal growth factor receptor (Homo sapiens, UniProt P00533); assay: Inhibition of EGF-induced EGFR autophosphorylation at Y1068 residues in human H1975 cells by Western blot method; format: cell-based
T1 sequence (P00533 whole entry): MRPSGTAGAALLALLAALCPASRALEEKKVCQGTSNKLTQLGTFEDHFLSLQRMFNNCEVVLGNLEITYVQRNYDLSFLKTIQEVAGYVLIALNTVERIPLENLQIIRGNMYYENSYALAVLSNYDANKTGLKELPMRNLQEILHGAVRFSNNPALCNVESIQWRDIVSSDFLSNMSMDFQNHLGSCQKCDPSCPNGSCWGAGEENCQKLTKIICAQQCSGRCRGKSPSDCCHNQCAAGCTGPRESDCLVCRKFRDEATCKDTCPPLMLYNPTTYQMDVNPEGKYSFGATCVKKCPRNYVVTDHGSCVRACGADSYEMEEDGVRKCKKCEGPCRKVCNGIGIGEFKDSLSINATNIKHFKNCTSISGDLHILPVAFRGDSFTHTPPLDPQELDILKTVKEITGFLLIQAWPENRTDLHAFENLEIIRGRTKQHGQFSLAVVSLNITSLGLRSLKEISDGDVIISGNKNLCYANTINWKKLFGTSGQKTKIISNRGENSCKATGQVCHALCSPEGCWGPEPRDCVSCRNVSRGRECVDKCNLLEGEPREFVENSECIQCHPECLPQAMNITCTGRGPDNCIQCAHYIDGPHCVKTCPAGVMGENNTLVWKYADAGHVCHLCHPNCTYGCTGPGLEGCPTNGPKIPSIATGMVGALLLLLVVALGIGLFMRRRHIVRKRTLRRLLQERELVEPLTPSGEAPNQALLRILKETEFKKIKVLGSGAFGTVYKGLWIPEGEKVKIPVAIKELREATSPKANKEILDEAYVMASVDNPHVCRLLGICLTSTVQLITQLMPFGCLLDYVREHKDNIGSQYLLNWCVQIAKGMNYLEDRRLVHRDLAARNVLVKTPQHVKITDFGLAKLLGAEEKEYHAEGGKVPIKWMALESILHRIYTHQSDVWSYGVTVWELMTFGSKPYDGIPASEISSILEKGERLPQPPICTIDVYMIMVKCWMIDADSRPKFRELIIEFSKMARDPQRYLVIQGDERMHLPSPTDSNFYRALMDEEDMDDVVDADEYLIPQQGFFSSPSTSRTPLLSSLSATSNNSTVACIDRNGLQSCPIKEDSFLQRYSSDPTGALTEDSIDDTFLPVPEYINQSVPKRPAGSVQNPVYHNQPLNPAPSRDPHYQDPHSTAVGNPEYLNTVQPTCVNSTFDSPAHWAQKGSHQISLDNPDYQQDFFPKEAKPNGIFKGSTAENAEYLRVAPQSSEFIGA
Method in brief: (§3)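 Cell lysates prepared in protein lysis buffer and cleared at 12,000 g for 10 min at 4 °C. 50 μg protein per lane was run on a gel, transferred to PVDF and immunoblotted, with GAPDH as the loading control.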

[9] = target: T1, Epidermal growth factor receptor; assay: Inhibition of EGFR in human A431 cells assessed as decrease in EGF-induced AKT phosphorylation by Western blot method; format: cell-based; method in brief: as §3
[10] = target: T1, Epidermal growth factor receptor; assay: Inhibition of EGF-induced EGFR autophosphorylation at Y1068 residues in human A431 cells by Western blot method; format: cell-based; method in brief: as §3
NCI-H3255 [11] = assay: Induction of apoptosis in human H3255 cells assessed as necrotic cells at 500 nM after 48 hrs by Annexin V-FITC/PI staining based flow cytometry (reference value: 7.06%); format: functional
NCI-H3255 [12] = assay: Induction of apoptosis in human H3255 cells assessed as viable cells at 1000 nM after 48 hrs by Annexin V-FITC/PI staining based flow cytometry (reference value: 87.9%); format: functional; conditions: NCI-H3255, 48 h, read-out: Activity
NCI-H3255 [13] = assay: Induction of apoptosis in human H3255 cells assessed as necrotic cells at 1000 nM after 48 hrs by Annexin V-FITC/PI staining based flow cytometry (reference value: 7.06%); format: functional
A-431 [14] = assay: Induction of apoptosis in human A431 cells assessed as viable cells at 500 nM after 48 hrs by Annexin V-FITC/PI staining based flow cytometry (reference value: 90.3%); format: functional; conditions: A-431, 48 h, read-out: Activity
A-431 [15] = assay: Induction of apoptosis in human A431 cells assessed as viable cells at 1000 nM after 48 hrs by Annexin V-FITC/PI staining based flow cytometry (reference value: 90.3%); format: functional; conditions: A-431, 48 h, read-out: Activity
A-431 [16] = assay: Induction of apoptosis in human A431 cells assessed as early apoptotic cells at 1000 nM after 48 hrs by Annexin V-FITC/PI staining based flow cytometry (reference value: 3.40%); format: functional
HCC827 [17] = assay: Induction of apoptosis in human HCC827 cells assessed as late apoptotic cells at 500 nM after 48 hrs by Annexin V-FITC/PI staining based flow cytometry (reference value: 1.15%); format: functional
HCC827 [18] = assay: Induction of apoptosis in human HCC827 cells assessed as late apoptotic cells at 1000 nM after 48 hrs by Annexin V-FITC/PI staining based flow cytometry (reference value: 1.15%); format: functional
NCI-H1975 [19] = assay: Induction of apoptosis in human NCI-H1975 cells assessed as necrotic cells at 250 nM after 48 hrs by Annexin V-FITC/PI staining based flow cytometry (reference value: 2.31%); format: functional
NCI-H1975 [20] = assay: Induction of apoptosis in human NCI-H1975 cells assessed as late apoptotic cells at 500 nM after 48 hrs by Annexin V-FITC/PI staining based flow cytometry (reference value: 1.91%); format: functional
NCI-H1975 [21] = assay: Induction of apoptosis in human NCI-H1975 cells assessed as late apoptotic cells after 48 hrs by Annexin V-FITC/PI staining based flow cytometry; format: functional, cell-based
[22] = AUC (0 to infinity) in Sprague-Dawley rat at 30 mg/kg, po by UPLC-MS/MS analysis; format: ADME, organism-based; set-up: dose 30 mg/kg, route oral, time infinity; conditions: in vivo
Method in brief: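 Four female and four male Sprague-Dawley rats, 200-220 g, fasted 12 h, then given a single oral dose of 30 mg/kg as a 0.5% CMC-Na suspension. Blood sampled at 0.083, 0.25, 0.5, 1, 2, 4, 8 and 24 h, plasma separated by centrifugation at 4000 r/min for 10 min, and analysed by UPLC–MS/MS. Parameters reported as mean ± SD, n=6.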

[23] = target: Fibroblast growth factor receptor 1 (Homo sapiens) (UniProt P11362); assay: Inhibition of N-terminal GST-tagged human FGFR1 cytoplasmic domain (398 to 822 residues) expressed in baculovirus expression system at […] using FAM-labeled peptide as substrate after 10 mins by mobility shift assay relative to control; method in brief: as §1
[24] = target: T1, Epidermal growth factor receptor; assay: Inhibition of N-terminal GST-tagged wild type human EGFR cytoplasmic domain (669 to 1210 residues) expressed in baculovirus expression system using FAM-labeled peptide as substrate after 10 mins by mobility shift assay
[25] = target: Epidermal growth factor receptor (Homo sapiens, UniProt P00533, DEL747/DEL747-750); assay: Inhibition of N-terminal GST-tagged human EGFR del 747-750 mutant cytoplasmic domain expressed in baculovirus expression system using FAM-labeled peptide as substrate after 10 mins by mobility shift assay

Structure (SMILES): COc1cccc(Nc2cc(Nc3cc(OC)ccc3OC)ncn2)c1
inhibition [1]: 7.2%
inhibition [2]: 6.8%
inhibition [3]: 47.3%
IC50 (NCI-H3255 [4]): 0.86 µM
IC50 (A-431 [5]): 0.74 µM
IC50 (HCC827 [6]): 1.14 µM
IC50 (NCI-H1975 [7]): 0.89 µM
IC50 (PC-9): 0.45 µM
IC50 (BEAS-2B): 21.4 µM
inhibition [8]: Dose-dependent effect
inhibition [9]: Dose-dependent effect
inhibition [10]: Dose-dependent effect
Activity (NCI-H3255 [11]): 4.88%
viability at 1 µM (NCI-H3255 [12]): 65.4%
Activity (NCI-H3255 [13]): 6.35%
viability at 0.5 µM (A-431 [14]): 70.7%
viability at 1 µM (A-431 [15]): 65.3%
Activity (A-431 [16]): 18.1%
Activity (HCC827 [17]): 7.72%
Activity (HCC827 [18]): 14.4%
Activity (NCI-H1975 [19]): 7.95%
Activity (NCI-H1975 [20]): 15.5%
Activity (NCI-H1975 [21]): Dose-dependent effect
AUC(0-inf) [22]: 5820 ng·h/mL
inhibition [23]: -9.3%

Structure (SMILES): COc1cccc(Nc2cc(NC(=O)CCCC(=O)O)ncn2)c1
IC50 [24]: 0.037 µM
IC50 [25]: 0.012 µM
inhibition [1]: 12%
inhibition [2]: 18.8%
inhibition [3]: 29.4%
inhibition [23]: -5.5%

Structure (SMILES): COc1ccc(Nc2cc(NC(=O)c3ccccc3)ncn2)cc1
IC50 [24]: 0.081 µM
IC50 [25]: 0.026 µM
inhibition [1]: 3.3%
inhibition [2]: 5.6%
inhibition [3]: 21.6%
IC50 (NCI-H3255 [4]): 8.88 µM
IC50 (A-431 [5]): 9.46 µM
IC50 (HCC827 [6]): 5.35 µM
IC50 (NCI-H1975 [7]): 11.4 µM
IC50 (PC-9): 0.66 µM
IC50 (BEAS-2B): 18.5 µM
inhibition [23]: 2.8%

Structure (SMILES): CCOC(=O)c1ccc(Nc2cc(NC(=O)CCCC(=O)O)ncn2)cc1
IC50 [24]: 0.048 µM
IC50 [25]: 0.021 µM
inhibition [1]: 4.4%
inhibition [2]: 8.4%
inhibition [3]: 28.2%
inhibition [23]: -5.3%

Structure (SMILES): O=C(O)CCCC(=O)Nc1cc(N2CCOCC2)ncn1
IC50 [24]: 0.053 µM
IC50 [25]: 0.011 µM
inhibition [1]: 9.2%
inhibition [2]: 6%
inhibition [3]: 9.5%
IC50 (NCI-H3255 [4]): 5.69 µM
IC50 (A-431 [5]): 0.78 µM
IC50 (HCC827 [6]): 1.56 µM
IC50 (NCI-H1975 [7]): 1.16 µM
IC50 (PC-9): 0.56 µM
IC50 (BEAS-2B): 17.9 µM

inhibition [1]: 4%
inhibition [2]: 9.6%
inhibition [3]: 29.4%
IC50 (NCI-H3255 [4]): > 30 µM
IC50 (A-431 [5]): > 30 µM
IC50 (HCC827 [6]): 4.02 µM
IC50 (NCI-H1975 [7]): > 30 µM
IC50 (PC-9): 2 µM
inhibition [23]: -8.8%
Structure (SMILES): O=C(O)CCCC(=O)Nc1cc(Nc2cccc(Cl)c2)ncn1
IC50 (BEAS-2B): 18 µM
